Here are results for one molecule from ChEMBL document CHEMBL3525987, “Assessment of exposure of metabolites in preclinical species and humans at steady state from the single-dose radiolabeled absorption, distribution, metabolism, and excretion studies: a case study” (Drug Metab Dispos, 2012).

Data set [1] relates to Rattus norvegicus. In words: AUC(0 to t) as total radioactivity in male Sprague-Dawley rat plasma at 10 mg/kg, po administered as single dose via gavage by LC-MS/MS analysis. To be noted: in vivo. The class given is ADME, organism-based. Set-up: dose 10 mg/kg, dosed compound name [14C]lixivaptan, route oral. A digest of the protocol:
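Jugular-cannulated Sprague-Dawley rats (5/gender) were fasted 18 h and gavaged once with 10 mg/kg [14C]lixivaptan suspended in water/pluronic F68. K2EDTA blood was taken at 0.25–168 h, with donor blood replaced from 1 h on. Total radioactivity was read by LSC (ng-equiv/ml) and parent by validated LC-MS/MS. Noncompartmental Cmax, log-linear kel and trapezoidal AUC followed.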

Data set [2] deals with Rattus norvegicus. In words: Tmax as total radioactivity in female Sprague-Dawley rat plasma at 10 mg/kg, po administered as single dose via gavage by LC-MS/MS analysis. Set-up: dose 10 mg/kg, dosed compound name [14C]lixivaptan, route oral. To be noted: in vivo. The class given is ADME, organism-based. In outline: (§1)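 Jugular-vein cannulated SD rats (5/gender) given gavage [14C]drug 10 mg/kg in pluronic F68/water; K2EDTA blood 0.25-168 h with donor blood replacement. Parent by validated LC-MS/MS, radioactivity by LSC; Tmax observed; t1/2 = 0.693/kel by terminal log-linear regression.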

Data set [3] relates to Canis familiaris. Nature of the data set: Tmax as total radioactivity in male beagle dog plasma at 10 mg/kg, po administered as single dose by LC-MS/MS analysis. The class given is ADME, organism-based, Canis lupus familiaris. On the set-up: dose 10 mg/kg, dosed compound name [14C]lixivaptan, route oral. To be noted: in vivo. In outline:
(§2)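 Male beagles given 10 mg/kg [14C]drug oral suspension; jugular K2EDTA blood at 0.25-168 h. Parent by validated LC-MS/MS, total radioactivity by LSC; Tmax observed; t1/2 = 0.693/kel from terminal log-linear regression.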

The subject of data set [4] is Canis familiaris. Nature of the data set: Cmax as total radioactivity in male beagle dog plasma at 10 mg/kg, po administered as single dose by LC-MS/MS analysis. Type of data set: ADME, organism-based, Canis lupus familiaris. Set-up: dose 10 mg/kg, dosed compound name [14C]lixivaptan, route oral. To be noted: in vivo. A digest of the protocol: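 Four male beagles were fasted 18 h and gavaged once with 10 mg/kg (2 ml/kg) [14C]lixivaptan as a 5.0 mg/ml water/pluronic F68 suspension. Jugular K2EDTA blood was sampled from 0.25 to 168 h. Plasma total radioactivity was counted by LSC as ng-equiv/ml and lixivaptan by validated LC-MS/MS. Noncompartmental Cmax, t1/2 and trapezoidal AUC were derived.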

Data set [5] can be described thus: Drug recovery in urine of human at […], po administered as single dose measured after 168 hrs by liquid scintillation counting. The class given is ADME, organism-based. On the set-up: dosed compound name [14C]lixivaptan, route oral. To be noted: in vivo. In outline:
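Healthy male volunteers given single oral 100 mg (200 µCi) [14C]drug capsules after ≥10 h fast. Urine at 0-4, 4-8, 8-12, 12-24 h then 24-h intervals; feces as passed, to 168 h. Urine LSC; feces homogenized in water, combusted, LSC; % of dose.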

The nature of data set [6]: Drug recovery in urine of male Sprague-Dawley rat at 10 mg/kg, po administered as single dose via gavage measured after 168 hrs by liquid scintillation counting. The class given is ADME, organism-based. On the set-up: dose 10 mg/kg, dosed compound name [14C]lixivaptan, route oral. To be noted: in vivo. A digest of the protocol:
(§3)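 Intact SD rats (3/gender) dosed by gavage with [14C]drug 10 mg/kg (10 ml/kg, pluronic F68/water), housed in metabolism cages; urine and feces at 0-8, 8-24 h, then every 24 h to 7 days. Urine counted by LSC; feces homogenized 20% w/w in water, combusted, trapped CO2 counted; cage wash/debris included; % of dose.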

A short description of data set [7]: Drug recovery in feces of female Sprague-Dawley rat at 10 mg/kg, po administered as single dose via gavage measured after 168 hrs by liquid scintillation counting. The class given is ADME, organism-based. On the set-up: dose 10 mg/kg, dosed compound name [14C]lixivaptan, route oral. To be noted: in vivo. In outline: as §3
Data set [8] has as its system Rattus norvegicus. In words: Drug recovery in cage wash/debris of female Sprague-Dawley rat at 10 mg/kg, po administered as single dose via gavage measured after 168 hrs by liquid scintillation counting. To be noted: in vivo. Type of data set: ADME, organism-based. On the set-up: dose 10 mg/kg, dosed compound name [14C]lixivaptan, route oral. A digest of the protocol:
as §3

Data set [9] is described as follows: Drug recovery in bile of bile duct-cannulated male Sprague-Dawley rat at 10 mg/kg, po administered as single dose via gavage measured from 0 to 48 hrs by liquid scintillation counting. Type of data set: ADME, organism-based. On the set-up: dose 10 mg/kg, dosed compound name [14C]lixivaptan, route oral. To be noted: in vivo. In outline:
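Bile-duct cannulated SD rats (n=5) got single gavage of [14C]drug 10 mg/kg as pluronic F68/water suspension. Bile collected on wet ice at 0-4, 4-8, 8-24, 24-48 h; drinking water supplemented with bile salts and electrolytes. Duplicate aliquots counted by liquid scintillation; expressed as % of dose.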

Data set [10] relates to Rattus norvegicus. Nature of the data set: Total drug recovery in bile duct-cannulated male Sprague-Dawley rat at 10 mg/kg, po administered as single dose via gavage measured from 0 to 48 hrs by liquid scintillation counting. Set-up: dose 10 mg/kg, dosed compound name [14C]lixivaptan, route oral. To be noted: in vivo. Type of data set: ADME, organism-based. A digest of the protocol:
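Male BDC rats (n=5) given oral [14C]drug as a suspension in deionized water with pluronic F68 (10 ml/kg). Drinking water supplemented with bile salts, NaCl and KCl. Bile collected on wet ice at 0-4, 4-8, 8-24 and 24-48 h. Duplicate aliquots counted by LSC; recovery expressed as % of dose in bile.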

Data set [11] concerns Rattus norvegicus. In words: Total drug recovery in bile duct-cannulated female Sprague-Dawley rat at 10 mg/kg, po administered as single dose via gavage measured 0 to 48 hrs by liquid scintillation counting. To be noted: in vivo. Set-up: dose 10 mg/kg, dosed compound name [14C]lixivaptan, route oral. Type of data set: ADME, organism-based.
In data set [12] the test system is Canis familiaris. Nature of the data set: AUC (0 to 24 hrs) in beagle dog at 10 mg/kg, po administered as single dose. Type of data set: ADME, organism-based, Canis lupus familiaris, Plasma. On the set-up: time < 24 hr, dose 10 mg/kg, dosed compound name [14C]lixivaptan, route oral. To be noted: in vivo. In outline: (§4)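 Four male beagles fasted 18 h were gavaged once with [14C]lixivaptan at 10 mg/kg (2 ml/kg). The 5.0 mg/ml suspension was in deionized water with pluronic F68 (1.04 µCi/mg). Jugular K2EDTA plasma was taken at 2, 8 and 24 h and extracted twice with 2 volumes of acetonitrile. Profiling used C18 radio-HPLC (ammonium formate/acetonitrile gradient) with on-line flow scintillation detection. Each peak is reported as percent of plasma radioactivity.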

The nature of data set [13]: Drug recovery in feces of male beagle dog at 10 mg/kg, po administered as single dose via gavage measured after 168 hrs by liquid scintillation counting. To be noted: in vivo. The class given is ADME, organism-based, Canis lupus familiaris. Set-up: dose 10 mg/kg, dosed compound name [14C]lixivaptan, route oral. A digest of the protocol:
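Four male beagles got 10 mg/kg (2 ml/kg) [14C]drug suspension (5.0 mg/ml, pluronic F68/water, 1.04 µCi/mg) by gavage. Urine and feces collected over dry ice at 0-8, 8-24 h, then every 24 h to 7 days; urine by LSC, fecal homogenates combusted then LSC; cage wash/debris included; % of dose.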

In data set [14] the test system is Rattus norvegicus. Nature of the data set: Half life as total radioactivity in male Sprague-Dawley rat plasma at 10 mg/kg, po administered as single dose via gavage by LC-MS/MS analysis. Type of data set: ADME, organism-based. To be noted: in vivo. Set-up: dose 10 mg/kg, dosed compound name [14C]lixivaptan, route oral. In outline: as §1
Data set [15] deals with Canis familiaris. In words: Half life as total radioactivity in male beagle dog plasma at 10 mg/kg, po administered as single dose by LC-MS/MS analysis. Set-up: dose 10 mg/kg, dosed compound name [14C]lixivaptan, route oral. The class given is ADME, organism-based, Canis lupus familiaris. To be noted: in vivo. A digest of the protocol:
as §2

Data set [16] is described as follows: Retention time of the compound by HPLC analysis. The class given is physicochemical. On the set-up: dosed compound name [14C]lixivaptan.
The subject of data set [17] is Homo sapiens. In words: Drug level in human plasma at 100 mg, po administered as single dose measured after 2 hrs by liquid scintillation counting. The class given is ADME, organism-based. On the set-up: dosed compound name [14C]lixivaptan. To be noted: in vivo. A digest of the protocol: (§5)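 Healthy male volunteers fasted ≥10 h, given single oral 100 mg (200 µCi) [14C]drug as two 50-mg capsules with 250 ml water. Plasma (from ~50 ml blood) at 0.5, 2, 4, 8, 12, 24, 36 h, profiled per subject. Acetonitrile extraction, C18 radio-HPLC with 0.2% formic acid acetonitrile/water gradient, on-line radioactivity detection as % plasma radioactivity; ng-equiv/ml from % × total radioactivity.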

The subject of data set [18] is Homo sapiens. In words: Drug level in human plasma at 100 mg, po administered as single dose measured after 12 hrs by liquid scintillation counting. The class given is ADME, organism-based. To be noted: in vivo. Set-up: dosed compound name [14C]lixivaptan. In outline:
as §5

The subject of data set [19] is Canis familiaris. In words: Drug level in beagle dog plasma at 10 mg/kg, po administered as single dose measured after 8 hrs by liquid scintillation counting. The class given is ADME, organism-based, Canis lupus familiaris. Set-up: dose 10 mg/kg, dosed compound name [14C]lixivaptan, route oral. To be noted: in vivo. In outline:
as §4

Data set [20] has as its system Homo sapiens. In words: Cmax in human at 100 mg, po. To be noted: in vivo.

As for `Cc1ccc(F)cc1[14C](=O)Nc1ccc(C(=O)N2Cc3cccn3Cc3ccccc32)c(Cl)c1`, in the data set with Rattus norvegicus [1], the AUCt stood at 65700 ng.Eq.hr/ml. Besides, the time of peak concentration (Tmax) amounted to 1.4 h in the data set with Rattus norvegicus [2] and 1.8 h in the data set on Canis familiaris [3]. Moreover, the Cmax was determined as 3570 ngequiv/ml with Canis familiaris [4] and 454 ngequiv/ml in the data set with Homo sapiens [20]. Also, the Radiolabel recovery in data set [5] is recorded as 20.5%; in [6], 5.77%; in [7], 92%; in the data set with Rattus norvegicus [8] it was 3.51%; in [9], 65.4%; with Rattus norvegicus [10], 65.4%. In addition, the Radiolabel recovery in the data set on Rattus norvegicus [11] is 70.5%; in [13] it was 83.1%. In the data set with Canis familiaris [12], this molecule gave an AUC of 11200 ng.Eq.hr/ml. The t1/2 with Rattus norvegicus [14] amounted to 36.6 h; with Canis familiaris [15], 69.7 h. The molecule also returned a Retention_time in data set [16] of 34.3 min. For the same molecule, the Compound recovery in the data set on Homo sapiens [17] is on record as 13.4%; in the data set with Homo sapiens [18], 5.6%; in the data set with Canis familiaris [19] it was 14.9%.
